According to ChEMBL document CHEMBL1121586, “Synthesis, biological activity, and structure--activity/toxicity relationships of a series of terphenyl analogues of hemicholinium-3 and acetyl-seco-hemicholinium-3. 3” (J Med Chem, 1980):

Columns and labels:
[1] = system: Mus musculus; assay: Tested for percentage mortality in charles river CD-1 strain adult male albino mice after introducing antagonist choline at intraperitoneal dosage of 20 mg/kg, 1 min prior to compound; format: functional; set-up: concentration or dose not given beside the values; details: ip
[2] = system: Mus musculus; assay: Tested for percentage mortality in charles river CD-1 strain adult male albino mice after introducing antagonist neostigmine at intraperitoneal dosage of 0.2 mg/kg, 1 min prior to compound; format: functional; set-up: concentration or dose not given beside the values; details: ip
[3] = Tested for biphenyl analogue in charles river CD-1 strain adult male albino mice after intraperitoneal administration; format: ADME, organism-based; details: CD-1, mouse, in vivo, ip
[4] = Tested for terphenyl analogue in charles river CD-1 strain adult male albino mice after intraperitoneal administration.; format: ADME, organism-based; details: CD-1, mouse, in vivo, ip
How it was run: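 Adult male albino Charles River CD-1 mice (20-30 g) were dosed ip with a suspension in 0.8% (w/v) sodium carboxymethylcellulose in 0.9% NaCl. The LD50 was estimated by Finney's staircase sampling method, which allows for variation in LD50 with time of day, and is reported with 95% confidence limits.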

[5] = Ratio of terphenyl LD50 doses to biphenyl HC-3 in charles river CD-1 strain adult male albino mice; format: ADME, organism-based; details: CD-1, mouse, in vivo
[6] = Ratio of terphenyl LD50 doses to biphenyl analogues in charles river CD-1 strain adult male albino mice; format: ADME, organism-based; details: CD-1, mouse, in vivo
[7] = system: Mus musculus; assay: Tested for percentage mortality in charles river CD-1 strain adult male albino mice after introducing antagonist choline at intraperitoneal dosage of 20 mg/kg, 1 min prior to compound; b represents Least toxic; format: functional, organism-based; set-up: dose 20 mg/kg
[8] = system: Mus musculus; assay: Tested for percentage mortality in charles river CD-1 strain adult male albino mice after introducing antagonist neostigmine at intraperitoneal dosage of 0.2 mg/kg, 1 min prior to compound; b represents Least toxic; format: functional, organism-based; set-up: dose 0.2 mg/kg
[9] = system: Mus musculus; assay: Tested for terphenyl analogue in charles river CD-1 strain adult male albino mice after intraperitoneal administration; b represents Least toxic; format: ADME, organism-based; details: in vivo, ip

| SMILES | mortality [1] | mortality [2] | LD50 [3] | LD50 [4] | selectivity ratio [5] | selectivity ratio [6] | Mortality [7] | Mortality [8] | LD95 [9] |
| --- | --- | --- | --- | --- | --- | --- | --- | --- | --- |
| CCCCC[N+](C)(C)CC(=O)c1ccc(-c2ccc(-c3ccc(C(=O)C[N+](C)(C)CCCCC)cc3)cc2)cc1.[Br-].[Br-] | 80% | 100% | 5.6 mg/kg | 5.32 mg/kg | 32.8 | 1.38 |  |  |  |
| CC(=O)CCC[N+](C)(C)CC(=O)c1ccc(-c2ccc(-c3ccc(C(=O)C[N+](C)(C)CCCC(C)=O)cc3)cc2)cc1.[Br-].[Br-] |  |  | 3.1 mg/kg | 4.27 mg/kg | 32.8 | 1.38 |  |  |  |
| CCOCC[N+](C)(C)CC(=O)c1ccc(-c2ccc(-c3ccc(C(=O)C[N+](C)(C)CCOCC)cc3)cc2)cc1.[Br-].[Br-] | 90% | 90% | 1.84 mg/kg | 16.6 mg/kg | 127 | 9.02 |  |  |  |
| CC(=O)SCC[N+](C)(C)CC(=O)c1ccc(-c2ccc(-c3ccc(C(=O)C[N+](C)(C)CCSC(C)=O)cc3)cc2)cc1.[Br-].[Br-] | 60% | 80% | 0.133 mg/kg | 3.05 mg/kg | 23.5 | 22.9 |  |  |  |
| C[N+]1(C)CCOC(O)(c2ccc(-c3ccc(-c4ccc(C5(O)C[N+](C)(C)CCO5)cc4)cc3)cc2)C1.[Br-].[Br-] (stereo not drawn) | 70% | 80% | 0.13 mg/kg | 0.107 mg/kg | 0.82 | 0.82 |  |  |  |
| C[N+](C)(CCS)CC(=O)c1ccc(-c2ccc(-c3ccc(C(=O)C[N+](C)(C)CCS)cc3)cc2)cc1.[Br-].[Br-] |  |  | 29.4 mg/kg |  |  |  | Toxic | Toxic | Toxic |
| CC(=O)OCC[N+](C)(C)CC(=O)c1ccc(-c2ccc(-c3ccc(C(=O)C[N+](C)(C)CCOC(C)=O)cc3)cc2)cc1.[Br-].[Br-] | 30% | 20% | 0.125 mg/kg | 0.333 mg/kg | 2.56 | 2.66 |  |  |  |
